# Active and inactive are the calls of the source. The calls are words filed in the database; no cut-off is given here.
# Assays:
# Ovis aries [1] = organism: Ovis aries; assay: Activity at cyclooxygenase in sheep seminal vesicles assessed as oxygen consumption in presence of hematin
# Outline: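 Cyclooxygenase purified from seminal vesicles was supplemented with 0.5 uM hematin. Fatty acid came from a 9 mM heptane stock, dried under N2 just before use and resuspended in 0.1 M Tris-Cl pH 8.5 with 0.67 mM phenol. O2 uptake was read by oxygen electrode in 3-mL chambers. Arachidonic acid was run alongside as control substrate.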
# Homo sapiens = organism: Homo sapiens; assay: Activity at prostaglandin synthetase in ADP-induced human platelet rich plasma assessed as malondialdehyde formation up to 5 mM by spectrophotometric analysis
# Outline: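 After ADP aggregation, PRP (compound salts added 2 min pre-ADP) was held a further 27 min at 37 °C unstirred. Samples were quenched in 20% trichloroacetic acid/0.6 M HCl and centrifuged. Supernatant was heated 15 min in boiling water with 0.12 M thiobarbiturate (Tris, pH 7.0), then read at A533. MDA = PRP minus PPP signal; recovery was 75-80%.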
# [2] = biological target: seed linoleate 13S-lipoxygenase-1 (Glycine max) (UniProt P08170); assay: Activity at soybean lipoxygenase assessed as oxygen consumption
# Ovis aries [3] = organism: Ovis aries; assay: Irreversible inactivation of cyclooxygenase-mediated cyclooxygenation of arachidonic acid in sheep seminal vesicles up to 12 mins
# Outline: (§1)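 Cyclooxygenase O2-electrode assay was run with 0.5 uM hematin in Tris-Cl pH 8.5 with 0.67 mM phenol. Inhibitor was preincubated with enzyme for progressively longer periods, up to 12 min. Degree of inhibition was compared across preincubation times to test for irreversible inactivation.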
# Platelet = assay: Antiplatelet activity against human platelet rich plasma assessed as inhibition of ADP-induced platelet aggregation up to 5 mM incubated for 2 mins prior to ADP-challenge; format: functional
# Outline: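 PRP came from citrated venous blood of aspirin-free human volunteers (200g, 20 min, RT), at 4-6 x 10^8 platelets/mL, with PPP as blank. Compound sodium salts, 50 mM in 0.1 M Na2CO3, were added as 0.01-0.05 mL to 0.5 mL of stirred PRP at 37 °C, 2 min before ADP. Aggregation was induced by 0.01 mL of 1 mM ADP and followed 2-3 min by aggregometer.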
# Ovis aries [4] = organism: Ovis aries; assay: Reversible inhibition of cyclooxygenase in sheep seminal vesicles; outline: as §1
# [5] = Competitive inhibition of cyclooxygenase-mediated cyclooxygenation of arachidonic acid in sheep seminal vesicles by Dixon plot analysis; parameters: species or system Ovis aries
# Outline: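 Seminal vesicle cyclooxygenase was used with 0.5 uM hematin in 0.1 M Tris-Cl pH 8.5 containing 0.67 mM phenol. Activity was followed as O2 consumption by oxygen electrode in 3-mL chambers, with arachidonic acid as substrate. Ki was derived by Dixon graphical method from eight assays.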
Activity (Homo sapiens),Activity [2],Activity (Ovis aries [3]),inhibition (Ovis aries [4]),Ki [5] [nM],Structure (SMILES),Activity (Ovis aries [1]),inhibition (Platelet)
inactive,Active,inactive,Active,2000,CCCCC/C(C)=C\C/C=C\C/C=C\CCCCCCC(=O)O,inactive,Active
Active,–,–,–,–,CCCCC/C=C\C/C=C\C/C=C\CCCCCCC(=O)O,–,Active
–,–,–,–,–,CCCCC/C=C\C/C=C\C/C=C\C/C=C\CCCC(=O)O,Active,–
